Test results: ChEMBL document CHEMBL4823259, “Bufadienolides from the Eggs of the Toad Bufo bufo gargarizans and Their Antimelanoma Activities” (J Nat Prod, 2021)
The source made the active and inactive calls. The calls are words filed in the database; no cut-off is given here.

Columns and labels:
SK-MEL [1] = assay: Cytotoxicity against human SK-MEL cells assessed as reduction in cell viability measured after 48 hrs by MTT assay; assay type: functional, cell-based
Method in brief: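 MTT assay: SK-MEL-1 cells (DMEM, 10% FBS, 37 °C, 5% CO2) seeded 10⁴/well for 24 h, then exposed to a range of concentrations for 48 h; MTT added for 4 h at 37 °C, formazan dissolved in DMSO, absorbance 570 nm. IC50 as mean ± SD, three independent experiments.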

Danio rerio [2] = organism: Danio rerio; assay: Antiangiogenic activity in transgenic Tg(fli1:GFP) zebra fish embryo assessed as reduction in intersegmental blood vessels at 20 uM measured at 48 hrs postfertilization by fluorescence microscopy; assay type: functional, organism-based
Method in brief: (§1)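 Tg:Fli1-GFP embryos selected at 12 hpf, 30 per well, 28.5 °C in E3 medium, exposed to compound (20 μM); chorions broken at 24 hpf; at 48 hpf ISVs and angiogenic sprouts counted by fluorescence microscopy. Sorafenib (1 μM) positive control; mean, SD; one-way ANOVA with Tukey post hoc test.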

SK-MEL [3] = assay: Induction of apoptosis in human SK-MEL cells assessed as increase in cleaved PARP level at 0.2 to 0.8 uM incubated for 48 hrs by Western blot analysis; assay type: functional, cell-based; conditions: dose 0.2-0.8 µM
Method in brief: (§2)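 SK-MEL-1 cells seeded 3 × 10⁵/well for 24 h, treated 48 h; lysed in RIPA buffer with protease and phosphatase inhibitors 15 min at 4 °C; 20 μg protein by SDS-PAGE, PVDF transfer, PARP immunoblot with ECL detection; β-actin loading control. Sorafenib (10 μM) positive control.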

[4] = Toxicity in zebra fish larvae assessed as pericardial edema at 100 uM measured at 48 hpf by stereomicroscopic analysis; set-up: species or system Danio rerio; conditions: zebrafish, 48 h
Method in brief: (§3)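 Zebrafish larvae at 48 hpf, kept at 28.5 °C in E3 medium, treated with compound; survival and pathological changes (e.g. pericardial edema) checked by stereomicroscope every 12 h.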

Danio rerio [5] = organism: Danio rerio; assay: Antiangiogenic activity in transgenic Tg(fli1:GFP) zebra fish embryo assessed as reduction in angiogenic sprouts at 20 uM measured at 48 hrs postfertilization by fluorescence microscopy; assay type: functional, organism-based; method in brief: as §1
[6] = molecular target: Vascular endothelial growth factor receptor 2 (Danio rerio) (UniProt Q5GIT4); assay: Inhibition of VEGFR2 mediated angiogenesis in transgenic Tg(flk1:GFP) zebra fish embryo at 20 uM measured at 48 hrs postfertilization by fluorescence microscopy
Method in brief: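 Tg:Flk1-GFP (VEGFR2 reporter) embryos treated from 12 hpf at 20 μM, 28.5 °C in E3 medium; chorions removed at 24 hpf; ISV and sprout numbers counted at 48 hpf under fluorescence microscope. Sorafenib (1 μM) positive control; one-way ANOVA, Tukey post hoc test.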

SK-MEL [7] = assay: Induction of apoptosis in human SK-MEL cells assessed as increase in cleaved PARP level at 10 uM incubated for 48 hrs by Western blot analysis; assay type: functional, cell-based
Method in brief: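 SK-MEL-1 cells (DMEM, 10% FBS, 37 °C, 5% CO2) were seeded at 3 × 10⁵/well for 24 h, then treated for 48 h. They were lysed in RIPA buffer with PMSF, orthovanadate, DTT and phosphatase inhibitor for 15 min at 4 °C, and protein was quantified by BCA. 20 μg was run on SDS-PAGE and blotted to PVDF, with primary antibody overnight at 4 °C and secondary 1 h at room temperature. Detection was by ECL, with β-actin as loading control.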

SK-MEL [8] = assay: Anti-melanoma activity against human SK-MEL cells xenografted in yolk of zebra fish at 0.5 uM measured after 48 hrs by CM-Dil staining based fluorescence microscopic analysis; assay type: functional, cell-based
Method in brief: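 SK-MEL-1 cells were prestained with CM-DiI (2 μM) and microinjected into the superficial yolk near the perivitelline space of 2 dpf zebrafish. Embryos were kept in E3 medium, treated for 48 h at 28.5 °C, then immobilized. CM-DiI fluorescence was imaged by fluorescence microscopy alongside bright field, and the melanoma area was outlined.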

[9] = Toxicity in zebra fish larvae assessed as curved tail at 100 uM measured at 48 hpf by stereomicroscopic analysis; set-up: species or system Danio rerio; conditions: zebrafish, 48 h; method in brief: as §3
[10] = Toxicity in zebra fish larvae assessed as death at 100 uM measured at 48 hpf by stereomicroscopic analysis; set-up: species or system Danio rerio; conditions: zebrafish, 48 h; method in brief: as §3
SK-MEL [11] = assay: Induction of apoptosis in human SK-MEL cells assessed as increase in cleaved PARP level at 0.5 to 1 uM incubated for 48 hrs by Western blot analysis; assay type: functional, cell-based; conditions: dose 0.5-1 µM; method in brief: as §2
[12] = Toxicity in zebra fish larvae at 100 uM measured at 48 hpf by stereomicroscopic analysis; set-up: species or system Danio rerio; conditions: zebrafish, 48 h; method in brief: as §3
SK-MEL [13] = assay: Anti-melanoma activity against human SK-MEL cells xenografted in yolk of zebra fish at 10 uM measured after 48 hrs by CM-Dil staining based fluorescence microscopic analysis; assay type: functional, cell-based
Method in brief: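 SK-MEL-1 cells prelabelled with CM-DiI (2 μM) microinjected into superficial yolk near perivitelline space of 2 dpf zebrafish embryos; treated 48 h at 28.5 °C; CM-DiI fluorescence of tumour mass imaged by fluorescence microscopy in immobilized fish. Sorafenib (0.5 μM) positive control.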

SK-MEL [14] = assay: Induction of apoptosis in human SK-MEL cells assessed as increase in cleaved PARP level at 0.1 to 0.5 uM incubated for 48 hrs by Western blot analysis; assay type: functional, cell-based; conditions: dose 0.1-0.5 µM; method in brief: as §2

Sequence of Vascular endothelial growth factor receptor 2 (Danio rerio) (Q5GIT4 whole entry): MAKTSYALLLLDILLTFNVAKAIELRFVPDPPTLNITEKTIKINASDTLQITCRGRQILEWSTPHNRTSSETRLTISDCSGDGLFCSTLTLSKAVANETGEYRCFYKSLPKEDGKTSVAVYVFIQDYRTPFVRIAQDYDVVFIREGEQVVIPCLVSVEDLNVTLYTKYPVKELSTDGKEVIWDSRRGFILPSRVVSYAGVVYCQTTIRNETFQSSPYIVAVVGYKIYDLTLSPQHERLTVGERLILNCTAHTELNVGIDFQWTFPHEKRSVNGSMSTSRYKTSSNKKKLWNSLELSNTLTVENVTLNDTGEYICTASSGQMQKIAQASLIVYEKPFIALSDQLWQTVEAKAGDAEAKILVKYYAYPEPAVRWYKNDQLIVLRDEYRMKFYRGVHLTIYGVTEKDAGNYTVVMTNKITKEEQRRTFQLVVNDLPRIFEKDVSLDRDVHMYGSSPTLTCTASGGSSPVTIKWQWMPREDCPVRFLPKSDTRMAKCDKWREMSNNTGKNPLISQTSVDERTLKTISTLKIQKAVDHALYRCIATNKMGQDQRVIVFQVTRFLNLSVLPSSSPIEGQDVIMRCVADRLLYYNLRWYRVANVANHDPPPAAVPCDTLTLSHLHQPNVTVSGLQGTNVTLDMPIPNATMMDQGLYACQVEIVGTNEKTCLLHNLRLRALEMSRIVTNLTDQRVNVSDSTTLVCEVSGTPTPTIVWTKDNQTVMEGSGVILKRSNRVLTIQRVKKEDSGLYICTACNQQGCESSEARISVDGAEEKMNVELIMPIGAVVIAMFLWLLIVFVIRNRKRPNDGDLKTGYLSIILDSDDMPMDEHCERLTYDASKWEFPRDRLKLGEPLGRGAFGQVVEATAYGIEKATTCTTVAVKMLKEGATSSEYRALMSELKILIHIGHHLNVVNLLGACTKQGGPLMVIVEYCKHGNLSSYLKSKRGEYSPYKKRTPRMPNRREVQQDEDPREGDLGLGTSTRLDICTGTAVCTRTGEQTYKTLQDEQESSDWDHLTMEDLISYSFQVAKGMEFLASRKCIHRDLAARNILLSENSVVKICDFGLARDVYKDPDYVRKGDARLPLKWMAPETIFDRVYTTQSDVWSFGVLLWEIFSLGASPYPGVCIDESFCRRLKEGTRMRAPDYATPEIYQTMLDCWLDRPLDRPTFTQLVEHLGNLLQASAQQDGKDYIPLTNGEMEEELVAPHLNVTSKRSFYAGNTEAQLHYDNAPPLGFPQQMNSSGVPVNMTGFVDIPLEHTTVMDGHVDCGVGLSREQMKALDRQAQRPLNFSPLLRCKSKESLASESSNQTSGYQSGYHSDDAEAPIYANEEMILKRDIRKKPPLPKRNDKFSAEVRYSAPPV

Row | Structure (SMILES) | IC50 (SK-MEL [1]) [nM] | Activity (Danio rerio [2]) | Activity [4] | Activity (Danio rerio [5]) | Activity [9] | Activity [10] | Activity [12] | further results
1 | C[C@]12CC[C@H]3[C@@H](CC[C@]4(O)C[C@@H](O)CC[C@]34C=O)[C@@]1(O)CC[C@@H]2c1ccc(=O)oc1 | 96 | Active | Toxic | Active | – | – | – | Activity (SK-MEL [3]): inactive; Activity [6]: inactive
2 | CNC(=O)c1cc(Oc2ccc(NC(=O)Nc3ccc(Cl)c(C(F)(F)F)c3)cc2)ccn1 [SORAFENIB] | 10000 | – | – | – | – | – | – | Activity (SK-MEL [7]): inactive; Activity (SK-MEL [8]): Active
3 | C[C@]12CC[C@@H]3C4=C(C[C@H]3[C@@]1(O)CC[C@@H]2c1ccc(=O)oc1)C(=O)C=CCC4 | 3300 | inactive | Toxic | inactive | Toxic | Toxic | – | –
4 | C[C@]12CC[C@H]3[C@@H](CC[C@]4(O)C[C@@H](O)CC[C@]34O)[C@@]1(O)CC[C@@H]2c1ccc(=O)oc1 | 910 | Active | – | Active | – | – | Non-Toxic | Activity (SK-MEL [11]): inactive; Activity [6]: inactive
5 | C[C@]12CC[C@H]3[C@@H](CC[C@]4(O)C[C@@H](O)CC[C@]34C(=O)O)[C@@]1(O)CC[C@@H]2c1ccc(=O)oc1 | 290 | inactive | – | inactive | – | – | Non-Toxic | –
6 | C[C@]12CC[C@H](O)C[C@@]1(O)CC[C@@H]1[C@@H]2CC[C@]2(C)[C@@H](c3ccc(=O)oc3)[C@@H](O)C[C@]12O | 700 | inactive | – | inactive | – | – | Non-Toxic | –
7 | C[C@]12CC[C@@H]3[C@H]4CC[C@H](O)C[C@@]4(O)CC[C@H]3[C@]13O[C@@H]3C[C@@H]2c1ccc(=O)oc1 | 3600 | inactive | Toxic | inactive | Toxic | Toxic | – | –
8 | C[C@]12CC[C@@H]3[C@H]4CC[C@H](O)C[C@@]4(O)CC[C@H]3[C@@]1(O)CC[C@@H]2c1ccc(=O)oc1 | 280 | – | – | – | – | – | – | –
9 | C[C@]12CC[C@H](O)C[C@@]1(O)CC[C@@H]1[C@@H]2CC[C@]2(C)[C@@H](c3ccc(=O)oc3)CC[C@]12O [TELOCINOBUFAGIN] | 50 | inactive | Toxic | inactive | Toxic | Toxic | – | Activity (SK-MEL [13]): Active; Activity (SK-MEL [14]): Active
